Data set [1] is described as follows: Therapeutic Index is the […] of the IC50 to that of EC50. Format: cell-based. As to conditions: human, H9 cells; read-out: TI.
Data set [2] has as its system H9. Kind of data set: Anti-HIV activity against acutely infected H9 lymphocytes. Activity expressed as concentration of compound able to suppress HIV replication by 50%. Format: functional, cell-based. The settings on record: Homo sapiens. Summed up: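 H9 cells (RPMI 1640, 10% FCS, L-glutamine, 37 °C, 5% CO2, log phase) infected 1 h with HIV-1 IIIB at MOI 0.1-0.01, washed and plated at 4 × 10^5 cells/mL with DMSO-dissolved samples (screen 100, 20, 4, 0.8 µg/mL final, further dilutions for actives). After 4 days, supernatant p24 was measured by antigen-capture ELISA against a standard curve. EC50 is 50% suppression of replication; at least two experiments averaged.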

Data set [3] concerns H9. As to the kind of experiment: Anti-HIV activity against acutely infected H9 lymphocytes. Activity expressed as concentration of compound toxic to 50% of mock-infected H9 cells. Type of data set: functional, cell-based. The settings on record: Homo sapiens. Summed up: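 Uninfected H9 cells were exposed to DMSO-dissolved samples (screen 100, 20, 4, 0.8 µg/mL final) for 4 days at 37 °C, 5% CO2. Remaining cells were counted with a counter against medium-only controls. IC50 is the concentration toxic to 50% of mock-infected cells; at least two experiments averaged.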

Molecules are shown by their SMILES. Bounds are passed on as bounds.

For orientation: EC50 means the concentration at which the effect is half-maximal. The low end stands for greater potency, the high end for weaker potency. In general, IC50 refers to the concentration that inhibits the measured activity by half. In the case of `C=C(C)[C@@H]1CC[C@]2(COC(=O)CCC(=O)O)CC[C@]3(C)[C@H](CC[C@@H]4[C@@]5(C)CC[C@H](OC(=O)CCC(=O)O)C(C)(C)[C@@H]5CC[C@]43C)[C@@H]12`, in data set [1], the selectivity ratio was found to be 9.3. For the same compound, the 50% effective concentration (EC50) in data set [2] was found to be 3.8 µM. The compound further showed an IC50 in data set [3] of 35.3 µM.

On to `C=C(C)[C@@H]1CC[C@]2(COC(=O)CC3(CC(=O)O)CCCC3)CC[C@]3(C)[C@H](CC[C@@H]4[C@@]5(C)CC[C@H](O)C(C)(C)[C@@H]5CC[C@]43C)[C@@H]12`, for which the selectivity ratio in data set [1] amounted to 6.1. Besides, the EC50 in data set [2] is 2.1 µM. The compound also came in with an IC50 in data set [3] of 13.3 µM.

`C=C(C)[C@@H]1CC[C@]2(COC(=O)CCCC(=O)O)CC[C@]3(C)[C@H](CC[C@@H]4[C@@]5(C)CC[C@H](OC(=O)CCCC(=O)O)C(C)(C)[C@@H]5CC[C@]43C)[C@@H]12`: the selectivity ratio in data set [1] stood at 6.8. Further, in data set [2], the response was half-maximal at 3.8 µM (EC50). The compound also yielded a half-inhibitory concentration (IC50) in data set [3] of 25.8 µM.

For `C=C(C)[C@@H]1CC[C@]2(COC(=O)CC(C)(CC)CC(=O)O)CC[C@]3(C)[C@H](CC[C@@H]4[C@@]5(C)CC[C@H](OC(=O)CC(C)(CC)CC(=O)O)C(C)(C)[C@@H]5CC[C@]43C)[C@@H]12` (some centres not stated), the selectivity ratio in data set [1] is 3480.

Take `C=C(C)[C@@H]1CC[C@]2(COC(=O)CC(C)(C)CC(=O)O)CC[C@]3(C)[C@H](CC[C@@H]4[C@@]5(C)CC[C@H](O)C(C)(C)[C@@H]5CC[C@]43C)[C@@H]12`: in data set [1], the selectivity ratio was determined as 7.8.

As to `C=C(C)[C@@H]1CC[C@]2(C(=O)O)CC[C@]3(C)[C@H](CC[C@@H]4[C@@]5(C)CC[C@H](OC(=O)COCC(=O)O)C(C)(C)[C@@H]5CC[C@]43C)[C@@H]12`, the selectivity ratio in data set [1] was 1170.

Consider `C=C(C)[C@@H]1CC[C@]2(COC(=O)C34CC5CC(CC(C5)C3)C4)CC[C@]3(C)[C@H](CC[C@@H]4[C@@]5(C)CC[C@H](OC(=O)CC(C)(C)CC(=O)O)C(C)(C)[C@@H]5CC[C@]43C)[C@@H]12`, for which the selectivity ratio in data set [1] was greater than 44.8. The same compound registered an EC50 in data set [2] of 2.98 µM. Moreover, in data set [3], the IC50 is greater than 134 µM.

For `CC(CC(=O)O)CC(=O)OC[C@]12CC[C@@H](C(C)C)[C@@H]1[C@H]1CC[C@@H]3[C@@]4(C)CC[C@H](OC(=O)CC(C)CC(=O)O)C(C)(C)[C@@H]4CC[C@@]3(C)[C@]1(C)CC2` (some centres not stated), in data set [1], the selectivity ratio was found to be 325. In data set [2], the half-maximal effective concentration (EC50) worked out at 0.059 µM. Besides, in data set [3], half-maximal inhibition (IC50) required 19.2 µM.

In the case of `C=C(C)[C@@H]1CC[C@]2(CO)CC[C@]3(C)[C@H](CC[C@@H]4[C@@]5(C)CC=CC(C)(C)[C@@H]5CC[C@]43C)[C@@H]12`, the selectivity ratio in data set [1] is 2.7.

Take `C=C(C)[C@@H]1CC[C@]2(C(=O)O)CC[C@]3(C)[C@H](CC[C@@H]4[C@@]5(C)CC[C@H](OC(=O)C(C)(C)CC(=O)O)C(C)(C)[C@@H]5CC[C@]43C)[C@@H]12`: in data set [1], the selectivity ratio came to 5.9.

With `C=C(C)[C@@H]1CC[C@]2(CNC(=O)CC3(CC(=O)O)CCCC3)CC[C@]3(C)[C@H](CC[C@@H]4[C@@]5(C)CC[C@H](NC(=O)CC6(CC(=O)O)CCCC6)C(C)(C)[C@@H]5CC[C@]43C)[C@@H]12`, the selectivity ratio in data set [1] amounted to 3.1. The EC50 in data set [2] was determined as 4.81 µM. This compound yielded a 50% inhibitory concentration (IC50) in data set [3] of 15 µM.

For `C=C(C)[C@@H]1CC[C@]2(COC(=O)CC(C)(C)CC(=O)O)CC[C@]3(C)[C@H](CC[C@@H]4[C@@]5(C)CC[C@H](OC(=O)CC(C)(C)CC(=O)O)C(C)(C)[C@@H]5CC[C@]43C)[C@@H]12`, the selectivity ratio in data set [1] worked out at 21500.

On to `C=C(C)[C@@H]1CC[C@]2(CO)CC[C@]3(C)[C@H](CC[C@@H]4[C@@]5(C)CC[C@@H](O)C(C)(C)[C@@H]5CC[C@]43C)[C@@H]12` [3-EPI-BETULIN], for which, in data set [1], the selectivity ratio was found to be 3.4. Moreover, the half-maximal effective concentration (EC50) in data set [2] was 3.62 µM. This compound yielded an IC50 in data set [3] of 12.3 µM.

Regarding `C=C(C)[C@@H]1CC[C@]2(COC(=O)CC(C)CC(=O)O)CC[C@]3(C)[C@H](CC[C@@H]4[C@@]5(C)CC[C@H](OC(=O)CC(C)CC(=O)O)C(C)(C)[C@@H]5CC[C@]43C)[C@@H]12` (some centres not stated), the selectivity ratio in data set [1] was 5310. Further, in data set [2], the EC50 was 0.0039 µM. This compound also returned a half-inhibitory concentration (IC50) in data set [3] of 20.7 µM.

Consider `C=C(C)[C@@H]1CC[C@]2(COC(=O)CC3(CC(=O)O)CCCC3)CC[C@]3(C)[C@H](CC[C@@H]4[C@@]5(C)CC=CC(C)(C)[C@@H]5CC[C@]43C)[C@@H]12`, for which the selectivity ratio in data set [1] amounted to 4.3. In addition, the half-maximal effective concentration (EC50) in data set [2] is 8.5 µM. The compound also showed an IC50 in data set [3] of 36.2 µM.

`C=C(C)[C@@H]1CC[C@]2(CNC(=O)CC(C)(C)CC(=O)O)CC[C@]3(C)[C@H](CC[C@@H]4[C@@]5(C)CC[C@H](NC(=O)CC(C)(C)CC(=O)O)C(C)(C)[C@@H]5CC[C@]43C)[C@@H]12`: in data set [1], the selectivity ratio is 36.6. In data set [2], this compound displayed an EC50 of 0.57 µM. In data set [3], the IC50 was found to be 20.6 µM.

Take `C=C(C)[C@@H]1CC[C@]2(COC(=O)CC(C)(C)CC(=O)O)CC[C@]3(C)[C@H](CC[C@@H]4[C@@]5(C)CC[C@@H](OC(=O)CC(C)(C)CC(=O)O)C(C)(C)[C@@H]5CC[C@]43C)[C@@H]12`: the selectivity ratio in data set [1] is less than 2.4. Moreover, the half-maximal effective concentration (EC50) in data set [2] is greater than 13.8 µM. Further, it took 33.6 µM to reach half-maximal inhibition in data set [3] (IC50).

For the compound `C=C(C)[C@@H]1CC[C@]2(CO)CC[C@]3(C)[C@H](CC[C@@H]4[C@@]5(C)CC[C@H](O)C(C)(C)[C@@H]5CC[C@]43C)[C@@H]12` [BETULIN], in data set [1], the selectivity ratio turned out to be 1.9.

Regarding `C=C(CO)[C@@H]1CC[C@]2(CO)CC[C@]3(C)[C@H](CC[C@@H]4[C@@]5(C)CC[C@H](O)C(C)(C)[C@@H]5CC[C@]43C)[C@@H]12` [30-HYDROXY-BETULIN], the selectivity ratio in data set [1] turned out to be 2.8. In data set [2], this compound showed an EC50 of 50.8 µM. In data set [3], this compound returned an IC50 greater than 140 µM.

For the compound `C=C(C)[C@@H]1CC[C@]2(C=O)CC[C@]3(C)[C@H](CC[C@@H]4[C@@]5(C)CCC(=O)C(C)(C)[C@@H]5CC[C@]43C)[C@@H]12` [BETULONAL], the selectivity ratio in data set [1] amounted to 1.1. In data set [2], this compound gave a 50% effective concentration (EC50) of 45.6 µM. In data set [3], this compound displayed a concentration for half-maximal inhibition (IC50) of 49 µM.

`C=C(C)[C@@H]1CC[C@]2(/C=N/OC(=O)CC(C)(C)CC(=O)O)CC[C@]3(C)[C@H](CC[C@@H]4[C@@]5(C)CC/C(=N\OC(=O)CC(C)(C)CC(=O)O)C(C)(C)[C@@H]5CC[C@]43C)[C@@H]12`: the selectivity ratio in data set [1] worked out at 3.4. The same compound returned an EC50 in data set [2] of 4.57 µM. This compound returned a 50% inhibitory concentration (IC50) in data set [3] of 15.4 µM.

As to `CC(C)[C@@H]1CC[C@]2(COC(=O)CC3(CC(=O)O)CCCC3)CC[C@]3(C)[C@H](CC[C@@H]4[C@@]5(C)CC[C@H](OC(=O)CC6(CC(=O)O)CCCC6)C(C)(C)[C@@H]5CC[C@]43C)[C@@H]12`, the selectivity ratio in data set [1] is 37.

Regarding `C=C(C)[C@@H]1CC[C@]2(COC(=O)CC3(CC(=O)O)CCCC3)CC[C@]3(C)[C@H](CC[C@@H]4[C@@]5(C)CC[C@H](OC(=O)CC6(CC(=O)O)CCCC6)C(C)(C)[C@@H]5CC[C@]43C)[C@@H]12`, the selectivity ratio in data set [1] came out at 267.

As for `C=C(COC(=O)CC(C)(C)CC(=O)O)[C@@H]1CC[C@]2(COC(=O)CC(C)(C)CC(=O)O)CC[C@]3(C)[C@H](CC[C@@H]4[C@@]5(C)CC[C@H](OC(=O)CC(C)(C)CC(=O)O)C(C)(C)[C@@H]5CC[C@]43C)[C@@H]12`, the selectivity ratio in data set [1] was 389. In data set [2], the 50% effective concentration (EC50) was 0.045 µM. This compound also yielded an IC50 in data set [3] of 17.5 µM.

As for `C=C(C)[C@@H]1CC[C@]2(COC(=O)CC3(CC(=O)O)CCCC3)CC[C@]3(C)[C@H](CC[C@@H]4[C@@]5(C)CCC(=O)C(C)(C)[C@@H]5CC[C@]43C)[C@@H]12`, the selectivity ratio in data set [1] came out at 3. The concentration for a half-maximal effect (EC50) in data set [2] was 4.3 µM. In data set [3], the IC50 came to 12.8 µM.

In the case of `C=C(C)[C@@H]1CC[C@]2(COC(=O)CC(C)(C)CC(=O)O)CC[C@]3(C)[C@H](CC[C@@H]4[C@@]5(C)CC=CC(C)(C)[C@@H]5CC[C@]43C)[C@@H]12`, the selectivity ratio in data set [1] turned out to be 5.2.

`CCC(C)(CC(=O)O)CC(=O)OC[C@]12CC[C@@H](C(C)C)[C@@H]1[C@H]1CC[C@@H]3[C@@]4(C)CC[C@H](OC(=O)CC(C)(CC)CC(=O)O)C(C)(C)[C@@H]4CC[C@@]3(C)[C@]1(C)CC2` (some centres not stated): in data set [1], the selectivity ratio stood at 248.

`CC(C)[C@@H]1CC[C@]2(COC(=O)CC(C)(C)CC(=O)O)CC[C@]3(C)[C@H](CC[C@@H]4[C@@]5(C)CC[C@H](OC(=O)CC(C)(C)CC(=O)O)C(C)(C)[C@@H]5CC[C@]43C)[C@@H]12`: in data set [1], the selectivity ratio turned out to be 2250.

Turning to `C=C(C)[C@@H]1CC[C@]2(C(=O)O)CC[C@]3(C)[C@H](CC[C@@H]4[C@@]5(C)CC[C@H](OC(=O)CC(C)(C)C(=O)O)C(C)(C)[C@@H]5CC[C@]43C)[C@@H]12` [BEVIRIMAT], the selectivity ratio in data set [1] was greater than 20000. Moreover, in data set [2], the EC50 was less than 0.00035 µM. Also, in data set [3], the IC50 was greater than 7 µM.

Turning to `CC(C)[C@@H]1CC[C@]2(COC(=O)CCCC(=O)O)CC[C@]3(C)[C@H](CC[C@@H]4[C@@]5(C)CC[C@H](OC(=O)CCCC(=O)O)C(C)(C)[C@@H]5CC[C@]43C)[C@@H]12`, the selectivity ratio in data set [1] was found to be 17. The same compound had an EC50 in data set [2] of 1.6 µM. In addition, in data set [3], the IC50 worked out at 26.3 µM.

Regarding `C=C(C)[C@@H]1CC[C@]2(COC(=O)CC(C)(C)CC(=O)O)CC[C@]3(C)[C@H](CC[C@@H]4[C@@]5(C)CCC(=O)C(C)(C)[C@@H]5CC[C@]43C)[C@@H]12`, the selectivity ratio in data set [1] amounted to 2.9.

Values taken from ChEMBL document CHEMBL1131182, “Anti-AIDS agents. 34. Synthesis and structure-activity relationships of betulin derivatives as anti-HIV agents” (J Med Chem, 1998).
